Assay results from ChEMBL document CHEMBL3868627, “Radical scavenging and antibacterial activity of caffemides against gram positive, gram negative and clinical drug resistance bacteria” (Bioorg Med Chem Lett, 2016).
pEC50: −log10 of the molar value.

Columns and labels:
Format in all cases: functional
[1] = system: Pseudomonas aeruginosa; experiment: Bactericidal activity against Pseudomonas aeruginosa PAO1 ATCC 15692 at 50 to 100 ug/ml measured after 3 hrs by serial dilution method relative to control
[2] = Antioxidant activity assessed as DPPH free radical scavenging activity measured after 30 mins by spectrophotometry
Summary of the method: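 DPPH radical scavenging in ethanolic solution with a final DPPH concentration of 100 µM. Absorbance read at 517 nm. Percent inhibition = (A control − A test)/A control, where the control is DPPH without sample. The inhibition-versus-concentration plot gives EC50, the concentration giving a 50% drop in absorbance. Mean ± S.D. of three independent trials.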

[3] = system: Staphylococcus aureus; experiment: Antibacterial activity against methicillin-resistant Staphylococcus aureus ATCC 43300 assessed as colony forming units at 10 ug/ml measured after 24 hrs by serial dilution method (reference value: 74 +/- 2 10^6CFU)
Summary of the method: (§1)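 Bacteria were exposed to test compound over a range of µg/ml concentrations. Viable bacteria were counted by colony forming unit (CFU) assay at set time points (6 h and 24 h for M. smegmatis and S. aureus strains), and untreated bacteria served as the control. Percentage of population killed was calculated relative to the untreated control. Values are means ± S.D of three independent trials.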

[4] = system: Staphylococcus aureus; experiment: Bactericidal activity against Staphylococcus aureus ATCC 25923 at 200 ug/ml measured after 6 hrs by serial dilution method relative to control
[5] = system: Staphylococcus aureus; experiment: Bactericidal activity against methicillin-resistant Staphylococcus aureus ATCC 43300 at 50 ug/ml measured after 24 hrs by serial dilution method relative to control; summary of the method: as §1
[6] = system: Staphylococcus aureus; experiment: Antibacterial activity against methicillin-resistant Staphylococcus aureus ATCC 43300 assessed as colony forming units at 200 ug/ml measured after 6 hrs by serial dilution method (reference value: 64.33 +/- 3.51 10^6CFU); summary of the method: as §1
[7] = system: Pseudomonas aeruginosa; experiment: Bactericidal activity against Pseudomonas aeruginosa PAO1 ATCC 15692 at 10 to 50 ug/ml measured after 1 hrs by serial dilution method relative to control
[8] = system: Staphylococcus aureus; experiment: Bactericidal activity against Staphylococcus aureus ATCC 25923 at 1 to 10 ug/ml measured after 6 hrs by serial dilution method relative to control
[9] = system: Staphylococcus aureus; experiment: Antibacterial activity against methicillin-resistant Staphylococcus aureus ATCC 43300 assessed as colony forming units at 1 ug/ml measured after 24 hrs by serial dilution method (reference value: 74 +/- 2 10^6CFU); summary of the method: as §1
[10] = system: Pseudomonas aeruginosa; experiment: Antibacterial activity against Pseudomonas aeruginosa PAO1 ATCC 15692 assessed as colony forming units at 100 ug/ml measured after 1 hr by serial dilution method (reference value: 85.33 +/- 4.04 10^8CFU)
[11] = system: Pseudomonas aeruginosa; experiment: Bactericidal activity against Pseudomonas aeruginosa PAO1 ATCC 15692 at 50 ug/ml measured after 1 hr by serial dilution method relative to control
[12] = system: Pseudomonas aeruginosa; experiment: Bactericidal activity against Pseudomonas aeruginosa PAO1 ATCC 15692 at 50 ug/ml measured after 3 hrs by serial dilution method relative to control
[13] = system: Staphylococcus aureus; experiment: Bactericidal activity against Staphylococcus aureus ATCC 25923 at 100 ug/ml measured after 24 hrs by serial dilution method relative to control
[14] = system: Staphylococcus aureus; experiment: Bactericidal activity against Staphylococcus aureus ATCC 25923 at 100 ug/ml measured after 6 hrs by serial dilution method relative to control

Structure (SMILES) | Activity [1] [%] | pEC50 [2] | Activity [3] [×10⁶ CFU] | Activity [4] [%] | Activity [5] [%] | Activity [6] [×10⁶ CFU] | Activity [7] [%] | Activity [8] [%] | Activity [9] [×10⁶ CFU] | Activity [10] [×10⁸ CFU] | Activity [11] [%] | Activity [12] [%] | Activity [13] [%] | Activity [14] [%]
Cc1ccc(O)c(NC(=O)/C=C/c2ccc(O)c(O)c2)c1 | 50 | 5.18 | 41.33 | 93.8 | 64.8 | 6.66 | 50 | 60.9 | 54.33 | 23.33 | – | – | – | –
O=C(/C=C/c1ccc(O)c(O)c1)Nc1ccccc1Nc1ccccc1 | – | 4.83 | 41.66 | – | 61.2 | – | – | – | 60 | 22.33 | 58.9 | 62.1 | 84.9 | 92.3
